IC50, Ratio and permeability data for six compounds are collected here from ChEMBL document CHEMBL1157151, “Design and synthesis of N-(3,5-difluoro-4-hydroxyphenyl)benzenesulfonamides as aldose reductase inhibitors” (Bioorg Med Chem, 2008).

Assay [1] has as its target Aldo-keto reductase family 1 member B1 (Rattus norvegicus, UniProt P07943). Put plainly: Inhibition of aldose reductase in rat lenses. The gist of the method:
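Activity read spectrophotometrically as NADPH oxidation. Five concentrations; IC50 by least-squares fit of linear portion of log(dose)–response curve; triplicate.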

The test system of assay [2] is Jejunum. Put plainly: Ratio of permeability from serosal to mucosal over mucosal to serosal side of the Wistar rat jejunum.
Assay [3] is described as follows: DPPH radical scavenging activity. It counts as functional. The essentials: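 Compound in ethanol mixed with ethanolic DPPH; final 0.2–0.0125 mM compound, 0.2 mM DPPH. Absorbance loss at 517 nm followed. IC50 from nine concentrations at 270 min steady state; EC50 = IC50/[DPPH]. Initial rate from linear absorbance decrease over first 30 s at equimolar 0.2 mM. Triplicate.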
(Loss of DPPH colour is used to gauge radical scavenging.)

For assay [4], the system named is Jejunum. Put plainly: Apparent permeability from mucosal to serosal side in Wistar rat jejunum. It counts as functional, tissue-based. The gist of the method:
(§1)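 Jejunum from starved male Wistar rats (250–320 g), 1 cm² exposed, in side-by-side diffusion chambers; 25 min preincubation. Donor: 0.479 mM compound, 10 µM fluorescein paracellular marker, glucose or mannitol in Ringer buffer, applied mucosal (M–S) or serosal (S–M). Acceptor sampled every 25 min to 175 min. Viability checked by PD, Isc, TEER. HPLC-UV 220 nm, fluorescein by fluorescence. Papp calculated.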

Assay [5] is described as follows: Antioxidant activity assessed as inhibition of DOPC liposomes. Format: functional. The gist of the method: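 Unilamellar DOPC liposomes (final 0.8 mM) in 20 mM phosphate buffer pH 7.4 incubated with test compound (10–300 µM) and AAPH initiator (final 10 mM), 50 °C, 80 min. Lipid hydroperoxides extracted with CHCl₃/MeOH (2:1) containing BHT, measured by thiocyanate method at 500 nm against cumene hydroperoxide calibration. IC50 by least-squares fit of linear part of semilog % inhibition plot; triplicate.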

Assay [6] concerns Jejunum. Put plainly: Apparent permeability from serosal to mucosal side in Wistar rat jejunum. Format: functional, tissue-based. The gist of the method:
as §1

Turning to `COc1ccc(S(=O)(=O)Nc2cc(F)c(O)c(F)c2)cc1`, in assay [1], the IC50 (usually the concentration that gives 50% inhibition) was determined as 15.5 µM.

For the compound `Nc1ccc(S(=O)(=O)Nc2cc(F)c(O)c(F)c2)cc1`, it took 14.1 µM to reach half-maximal inhibition in assay [1] (IC50).

`O=S(=O)(Nc1cc(F)c(O)c(F)c1)c1ccccc1`: the Ratio in assay [2] is 0.46. In addition, the concentration for half-maximal inhibition (IC50) in assay [1] came out at 32.9 µM; in assay [3] it was 49 µM; in assay [5], 95.9 µM. The permeability was determined as 6.34 ×10⁻⁶ cm/s in assay [4] and 2.91 ×10⁻⁶ cm/s in assay [6].

Regarding `O=[N+]([O-])c1ccc(S(=O)(=O)Nc2cc(F)c(O)c(F)c2)cc1`, in assay [1], half-maximal inhibition (IC50) was put at 44.4 µM.

In the case of `CC(/C=C1\SC(=S)N(CC(=O)O)C1=O)=C\c1ccccc1`, the Ratio in assay [2] came out at 2.5. For the same compound, the figures for the permeability in assay [4] and in assay [6] were 4.34 ×10⁻⁶ cm/s and 10.9 ×10⁻⁶ cm/s, respectively.

For `Cc1c(C)c2c(c(C)c1O)CCC(C)(C(=O)O)O2` (centres undefined) [TROLOX], the concentration for half-maximal inhibition (IC50) was 37 µM in assay [3] and 93.5 µM in assay [5].
